In ChEMBL document CHEMBL1139946, “1-Aryl-4,6-dihydropyrazolo[4,3-d][1]benzazepin-5(1H)-ones: a new class of antiproliferative agents with selectivity for human leukemia and breast cancer cell lines” (Eur J Med Chem, 2007):

How the values were obtained:
[1] = target: Aurora kinase B (Homo sapiens) (UniProt Q96GD4); assay: Inhibition of aurora B at 10 uM
[2] = target: Insulin-like growth factor 1 receptor (Homo sapiens) (UniProt P08069); assay: Inhibition of IGF1R at 10 uM
SF-268 = assay: Antiproliferative activity against human SF268 cells at 100 uM after 48 hrs relative to control; assay type: functional; conditions: SF-268, 48 h
Outline: (§1)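 NCI three-cell-line prescreen (MCF7 breast, NCI-H460 non-small cell lung, SF-268 CNS). Cells inoculated and preincubated in microtiter plates, then exposed to test agent at 10^-4 M for 48 h. Alamar blue end-point read-out. Growth of treated cells expressed as percent of untreated control cells.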

[3] = target: T1, Vascular endothelial growth factor receptor 3 (Homo sapiens, UniProt P35916); assay: Inhibition of VEGFR3 at 10 uM
[4] = target: Proto-oncogene tyrosine-protein kinase Src (Homo sapiens) (UniProt P12931); assay: Inhibition of SRC at 10 uM
[5] = target: Serine/threonine-protein kinase PLK1 (Homo sapiens) (UniProt P53350); assay: Inhibition of PLK1 at 10 uM
NCI-H460 = assay: Antiproliferative activity against human NCI-H460 cells at 100 uM after 48 hrs relative to control; assay type: functional; conditions: NCI-H460, 48 h; outline: as §1
[6] = target: T2, Serine/threonine-protein kinase PLK4 (Homo sapiens) (UniProt O00444); assay: Inhibition of SAK at 10 uM
T2 sequence (whole entry): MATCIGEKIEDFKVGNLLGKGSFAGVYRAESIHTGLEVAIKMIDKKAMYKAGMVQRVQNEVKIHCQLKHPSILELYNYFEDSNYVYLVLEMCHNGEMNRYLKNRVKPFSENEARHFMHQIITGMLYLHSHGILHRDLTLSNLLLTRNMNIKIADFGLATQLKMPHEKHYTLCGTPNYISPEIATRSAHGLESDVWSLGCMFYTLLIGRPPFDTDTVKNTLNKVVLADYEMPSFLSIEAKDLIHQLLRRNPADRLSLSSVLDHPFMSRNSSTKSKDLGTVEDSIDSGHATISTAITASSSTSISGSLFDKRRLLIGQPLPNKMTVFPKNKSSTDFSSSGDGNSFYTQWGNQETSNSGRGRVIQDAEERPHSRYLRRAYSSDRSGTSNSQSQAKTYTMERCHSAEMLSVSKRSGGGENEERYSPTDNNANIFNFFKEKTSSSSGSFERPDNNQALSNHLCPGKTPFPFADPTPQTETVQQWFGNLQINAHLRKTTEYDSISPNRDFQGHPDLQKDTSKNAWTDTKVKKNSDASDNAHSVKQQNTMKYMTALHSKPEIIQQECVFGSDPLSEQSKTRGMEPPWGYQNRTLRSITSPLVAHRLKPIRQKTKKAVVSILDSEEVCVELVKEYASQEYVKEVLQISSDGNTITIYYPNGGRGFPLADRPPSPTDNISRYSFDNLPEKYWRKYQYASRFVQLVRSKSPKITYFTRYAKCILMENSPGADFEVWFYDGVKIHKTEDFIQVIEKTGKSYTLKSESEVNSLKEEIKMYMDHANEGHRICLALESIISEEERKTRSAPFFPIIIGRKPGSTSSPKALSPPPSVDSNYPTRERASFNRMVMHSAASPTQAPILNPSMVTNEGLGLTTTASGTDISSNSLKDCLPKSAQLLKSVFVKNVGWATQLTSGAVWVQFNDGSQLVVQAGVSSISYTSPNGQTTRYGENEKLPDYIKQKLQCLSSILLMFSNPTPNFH

[7] = target: Serine/threonine-protein kinase PAK 4 (Homo sapiens) (UniProt O96013); assay: Inhibition of PAK4 at 10 uM
[8] = target: Platelet-derived growth factor receptor beta (Homo sapiens) (UniProt P09619); assay: Inhibition of PDGFRbeta at 10 uM
[9] = target: T3, Aurora kinase A (Homo sapiens) (UniProt O14965); assay: Inhibition of aurora A at 10 uM
T3 sequence (whole entry): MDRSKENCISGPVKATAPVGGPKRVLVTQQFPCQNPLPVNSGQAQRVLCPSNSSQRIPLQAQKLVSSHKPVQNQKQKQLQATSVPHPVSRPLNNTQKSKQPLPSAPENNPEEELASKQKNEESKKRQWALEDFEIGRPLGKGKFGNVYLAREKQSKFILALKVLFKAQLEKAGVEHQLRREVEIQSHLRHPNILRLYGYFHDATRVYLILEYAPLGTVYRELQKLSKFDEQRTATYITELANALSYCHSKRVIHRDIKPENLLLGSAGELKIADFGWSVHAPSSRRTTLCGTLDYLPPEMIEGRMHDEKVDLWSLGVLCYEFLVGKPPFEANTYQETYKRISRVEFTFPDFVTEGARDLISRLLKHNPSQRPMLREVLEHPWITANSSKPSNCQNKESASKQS

Homo sapiens [10] = species on record: Homo sapiens; assay: Inhibition of CDK4/cyclinD1 at 10 uM
[11] = target: RAC-alpha serine/threonine-protein kinase (Homo sapiens) (UniProt P31749); assay: Inhibition of AKT1 at 10 uM
Homo sapiens [12] = species on record: Homo sapiens; assay: Inhibition of CK2-alpha1 at 10 uM
MDA-MB-435 = assay: Antitumor activity against human MDA-MB435 cells after 48 hrs by sulforhodamine B protein assay; assay type: functional; conditions: MDA-MB-435, 48 h
Outline: (§2)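 Part of the NCI 60-cell-line screen. Compounds tested at five concentrations (10^-8 to 10^-4 M) with continuous exposure for 48 h. Cell growth read by sulforhodamine B protein assay, with percent growth from optical density of treated versus untreated control cultures. GI50 is the concentration giving 50% net growth inhibition.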

K562 = assay: Antitumor activity against human K562 cells after 48 hrs by sulforhodamine B protein assay; assay type: functional; conditions: K562, 48 h; outline: as §2
[13] = target: T1, Vascular endothelial growth factor receptor 3; assay: Inhibition of VEGFR3
[14] = target: Epidermal growth factor receptor (Homo sapiens) (UniProt P00533); assay: Inhibition of EGFR at 10 uM

Chain of RAC-alpha serine/threonine-protein kinase (Homo sapiens) (P31749 whole entry): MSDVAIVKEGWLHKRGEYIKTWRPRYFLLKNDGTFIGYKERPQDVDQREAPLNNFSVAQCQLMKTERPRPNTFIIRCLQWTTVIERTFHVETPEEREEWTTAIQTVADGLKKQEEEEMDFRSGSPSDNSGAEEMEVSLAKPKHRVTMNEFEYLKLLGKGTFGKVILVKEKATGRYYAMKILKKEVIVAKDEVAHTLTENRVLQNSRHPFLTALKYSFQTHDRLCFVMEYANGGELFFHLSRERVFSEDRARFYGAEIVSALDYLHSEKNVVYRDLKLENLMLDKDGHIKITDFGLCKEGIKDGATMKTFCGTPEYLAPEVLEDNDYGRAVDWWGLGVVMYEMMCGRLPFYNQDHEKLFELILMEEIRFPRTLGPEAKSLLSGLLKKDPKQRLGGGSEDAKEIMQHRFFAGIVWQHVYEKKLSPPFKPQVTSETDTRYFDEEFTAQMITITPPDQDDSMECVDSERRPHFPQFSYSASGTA
Chain of Proto-oncogene tyrosine-protein kinase Src (Homo sapiens) (P12931 2-536 limits assumed): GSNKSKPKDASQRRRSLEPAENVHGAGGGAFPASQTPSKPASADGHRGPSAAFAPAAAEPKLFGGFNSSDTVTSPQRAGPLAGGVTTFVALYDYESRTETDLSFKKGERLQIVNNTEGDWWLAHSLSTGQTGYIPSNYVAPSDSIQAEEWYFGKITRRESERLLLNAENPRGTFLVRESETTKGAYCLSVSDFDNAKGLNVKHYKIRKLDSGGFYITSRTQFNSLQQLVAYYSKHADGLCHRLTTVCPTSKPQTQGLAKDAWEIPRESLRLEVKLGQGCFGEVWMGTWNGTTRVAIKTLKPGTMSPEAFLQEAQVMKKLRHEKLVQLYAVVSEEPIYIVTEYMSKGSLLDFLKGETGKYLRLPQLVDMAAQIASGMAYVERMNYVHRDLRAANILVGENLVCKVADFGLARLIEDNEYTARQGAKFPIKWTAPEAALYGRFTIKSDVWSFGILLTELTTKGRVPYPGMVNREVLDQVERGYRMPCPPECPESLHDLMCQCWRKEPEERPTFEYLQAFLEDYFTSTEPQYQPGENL
Chain of Aurora kinase B (Homo sapiens) (Q96GD4 whole entry): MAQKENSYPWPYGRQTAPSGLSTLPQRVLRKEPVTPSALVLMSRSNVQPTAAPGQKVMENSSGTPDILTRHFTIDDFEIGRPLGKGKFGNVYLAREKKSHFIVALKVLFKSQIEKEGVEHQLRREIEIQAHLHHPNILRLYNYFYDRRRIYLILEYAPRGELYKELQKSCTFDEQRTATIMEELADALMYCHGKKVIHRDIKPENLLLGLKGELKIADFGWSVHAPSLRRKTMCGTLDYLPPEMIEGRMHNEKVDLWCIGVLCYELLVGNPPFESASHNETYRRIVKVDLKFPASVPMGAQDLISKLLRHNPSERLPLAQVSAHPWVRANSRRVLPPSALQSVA
Chain of Insulin-like growth factor 1 receptor (Homo sapiens) (P08069 31-736 limits assumed): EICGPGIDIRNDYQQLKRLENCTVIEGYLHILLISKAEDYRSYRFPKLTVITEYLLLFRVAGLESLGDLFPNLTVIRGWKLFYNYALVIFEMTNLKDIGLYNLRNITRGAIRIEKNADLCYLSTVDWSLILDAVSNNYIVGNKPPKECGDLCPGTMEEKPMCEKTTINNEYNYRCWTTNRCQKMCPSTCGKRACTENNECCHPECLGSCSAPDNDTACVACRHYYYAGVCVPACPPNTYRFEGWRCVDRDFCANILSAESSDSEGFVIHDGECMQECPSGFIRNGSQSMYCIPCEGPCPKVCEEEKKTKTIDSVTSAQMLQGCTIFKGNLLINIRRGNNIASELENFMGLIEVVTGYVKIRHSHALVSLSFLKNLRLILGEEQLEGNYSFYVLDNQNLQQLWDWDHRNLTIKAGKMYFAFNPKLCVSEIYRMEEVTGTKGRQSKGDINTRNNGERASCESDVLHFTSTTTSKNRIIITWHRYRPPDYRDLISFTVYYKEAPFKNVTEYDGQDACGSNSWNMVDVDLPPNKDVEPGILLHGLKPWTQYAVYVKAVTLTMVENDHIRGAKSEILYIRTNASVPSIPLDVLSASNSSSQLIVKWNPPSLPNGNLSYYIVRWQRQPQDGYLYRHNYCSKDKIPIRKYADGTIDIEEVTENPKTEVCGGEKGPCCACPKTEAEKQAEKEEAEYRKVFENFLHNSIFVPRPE
Chain of Insulin-like growth factor 1 receptor (Homo sapiens) (P08069 741-1367 limits assumed): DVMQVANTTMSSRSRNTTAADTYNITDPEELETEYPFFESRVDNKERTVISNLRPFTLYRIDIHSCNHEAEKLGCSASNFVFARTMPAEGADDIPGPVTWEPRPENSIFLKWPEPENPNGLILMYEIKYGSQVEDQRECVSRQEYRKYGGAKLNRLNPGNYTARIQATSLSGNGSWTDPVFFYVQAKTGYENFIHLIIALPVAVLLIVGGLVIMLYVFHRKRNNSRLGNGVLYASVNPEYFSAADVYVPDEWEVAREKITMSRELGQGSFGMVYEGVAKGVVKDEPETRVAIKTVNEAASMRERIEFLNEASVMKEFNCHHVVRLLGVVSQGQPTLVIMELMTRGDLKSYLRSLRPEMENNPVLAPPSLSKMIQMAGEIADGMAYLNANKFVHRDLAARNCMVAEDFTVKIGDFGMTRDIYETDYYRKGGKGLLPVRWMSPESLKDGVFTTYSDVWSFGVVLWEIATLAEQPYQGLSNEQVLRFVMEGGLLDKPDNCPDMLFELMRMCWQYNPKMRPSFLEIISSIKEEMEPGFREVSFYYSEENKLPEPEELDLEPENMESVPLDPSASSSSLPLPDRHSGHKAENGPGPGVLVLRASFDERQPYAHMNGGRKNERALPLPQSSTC
T1 sequence (P35916 whole entry): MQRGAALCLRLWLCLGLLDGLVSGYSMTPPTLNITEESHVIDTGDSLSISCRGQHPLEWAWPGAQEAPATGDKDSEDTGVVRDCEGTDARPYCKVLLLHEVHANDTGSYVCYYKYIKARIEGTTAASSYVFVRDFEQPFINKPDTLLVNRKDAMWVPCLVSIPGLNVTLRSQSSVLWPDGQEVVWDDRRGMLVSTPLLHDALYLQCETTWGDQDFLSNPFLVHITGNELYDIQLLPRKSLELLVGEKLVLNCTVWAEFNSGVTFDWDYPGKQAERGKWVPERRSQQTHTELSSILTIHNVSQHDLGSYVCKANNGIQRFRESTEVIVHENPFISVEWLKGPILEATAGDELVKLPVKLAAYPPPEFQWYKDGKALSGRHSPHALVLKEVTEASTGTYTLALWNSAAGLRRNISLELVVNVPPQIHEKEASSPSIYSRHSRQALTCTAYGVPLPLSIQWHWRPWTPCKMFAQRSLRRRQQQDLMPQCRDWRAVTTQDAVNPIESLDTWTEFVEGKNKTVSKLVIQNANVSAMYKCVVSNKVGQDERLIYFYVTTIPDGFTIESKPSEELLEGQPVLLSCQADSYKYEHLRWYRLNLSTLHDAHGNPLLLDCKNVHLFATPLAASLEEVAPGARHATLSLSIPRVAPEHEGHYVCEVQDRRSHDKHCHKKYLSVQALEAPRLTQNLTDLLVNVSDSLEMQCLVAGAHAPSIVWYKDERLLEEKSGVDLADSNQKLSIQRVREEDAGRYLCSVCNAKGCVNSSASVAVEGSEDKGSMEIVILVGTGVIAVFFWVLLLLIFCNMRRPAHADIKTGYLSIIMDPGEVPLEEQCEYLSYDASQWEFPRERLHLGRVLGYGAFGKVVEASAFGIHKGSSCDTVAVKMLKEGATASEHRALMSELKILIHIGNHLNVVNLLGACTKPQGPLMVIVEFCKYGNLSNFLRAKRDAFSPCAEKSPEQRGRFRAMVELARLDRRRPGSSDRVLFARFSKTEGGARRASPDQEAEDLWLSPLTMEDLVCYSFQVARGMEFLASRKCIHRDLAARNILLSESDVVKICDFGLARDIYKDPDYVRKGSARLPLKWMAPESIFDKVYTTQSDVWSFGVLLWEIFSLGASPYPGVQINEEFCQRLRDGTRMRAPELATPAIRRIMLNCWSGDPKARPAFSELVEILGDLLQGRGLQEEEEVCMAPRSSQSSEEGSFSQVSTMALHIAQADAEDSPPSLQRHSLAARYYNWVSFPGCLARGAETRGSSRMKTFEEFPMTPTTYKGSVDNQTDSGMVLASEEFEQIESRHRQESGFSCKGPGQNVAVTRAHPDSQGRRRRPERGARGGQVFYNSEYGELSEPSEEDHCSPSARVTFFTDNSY
Chain of Serine/threonine-protein kinase PLK1 (Homo sapiens) (P53350 whole entry): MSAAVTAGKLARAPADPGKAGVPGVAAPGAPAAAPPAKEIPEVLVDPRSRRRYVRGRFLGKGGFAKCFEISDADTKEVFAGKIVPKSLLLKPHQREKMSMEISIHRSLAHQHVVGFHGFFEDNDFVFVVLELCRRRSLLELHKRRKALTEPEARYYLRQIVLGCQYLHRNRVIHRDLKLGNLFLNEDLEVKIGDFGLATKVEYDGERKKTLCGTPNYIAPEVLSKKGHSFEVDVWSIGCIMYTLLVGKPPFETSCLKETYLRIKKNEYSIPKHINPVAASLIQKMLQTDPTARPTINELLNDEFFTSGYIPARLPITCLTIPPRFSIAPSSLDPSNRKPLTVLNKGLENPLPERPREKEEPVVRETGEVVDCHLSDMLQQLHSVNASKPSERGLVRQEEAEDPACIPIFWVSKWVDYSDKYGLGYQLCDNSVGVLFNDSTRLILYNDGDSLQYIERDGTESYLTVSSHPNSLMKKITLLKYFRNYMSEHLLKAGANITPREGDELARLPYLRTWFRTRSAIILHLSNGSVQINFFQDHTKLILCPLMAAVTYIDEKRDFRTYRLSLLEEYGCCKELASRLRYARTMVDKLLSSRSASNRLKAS

SMILES	inhibition [1] [%]	inhibition [2] [%]	growth, % of control at 100 µM (SF-268) [%]	inhibition [3] [%]	inhibition [4] [%]	inhibition [5] [%]	growth, % of control at 100 µM (NCI-H460) [%]	inhibition [6] [%]	inhibition [7] [%]	inhibition [8] [%]	inhibition [9] [%]	inhibition (Homo sapiens [10]) [%]	inhibition [11] [%]	inhibition (Homo sapiens [12]) [%]	GI50 (MDA-MB-435) [µM]	GI50 (K562) [µM]	IC50 [13] [µM]	inhibition [14] [%]
O=C1Cc2cnn(-c3ccccc3Br)c2-c2ccccc2N1	< 40	< 40	87	< 40	< 40	< 40	44	< 40	< 40	< 40	< 40	< 40	< 40	< 40				
O=C1Cc2cnn(-c3ccc([N+](=O)[O-])cc3)c2-c2ccccc2N1	< 40	< 40	62	< 40	< 40	< 40	62	< 40	< 40	< 40	< 40	< 40	< 40	< 40				
Cc1ccccc1-n1ncc2c1-c1ccccc1NC(=O)C2	< 40	< 40	98	< 40	< 40	< 40	49	< 40	< 40	< 40	< 40	< 40	< 40	< 40				
O=C1Cc2cnn(-c3ccc(Br)cc3)c2-c2ccccc2N1	< 40	< 40	98	< 40	< 40	< 40	32	< 40	< 40	< 40	< 40	< 40	< 40	< 40	1.91	4.07		
COc1ccc(-n2ncc3c2-c2ccccc2NC(=O)C3)cc1	< 40	< 40	88	< 40	< 40	< 40	26	< 40	< 40	< 40	< 40	< 40	< 40	< 40	0.025	0.35		
CC(C)(C)c1ccc(-n2ncc3c2-c2ccccc2NC(=O)C3)cc1	< 40	< 40			< 40	< 40	11	< 40	< 40	< 40	< 40	< 40	< 40	< 40	18.6	31.6	> 10	
O=C1Cc2cnn(-c3ccccc3F)c2-c2ccccc2N1	< 40	< 40	98	< 40	< 40	< 40	49	< 40	< 40	< 40	< 40	< 40	< 40	< 40				
Cc1ccc(-n2ncc3c2-c2ccccc2NC(=O)C3)cc1	< 40	< 40	95	< 40	< 40	< 40	29	< 40	< 40	< 40	< 40	< 40	< 40	< 40	2.09	1.78		
O=C1Cc2cnn(-c3ccccc3)c2-c2ccccc2N1	< 40	< 40	90	< 40	< 40	< 40	33	< 40	< 40	< 40	< 40	< 40	< 40	< 40				< 40
O=C1Cc2cnn(-c3cc(Cl)cc(Cl)c3)c2-c2ccccc2N1	< 40	< 40	62	< 40	< 40	< 40	21	< 40	< 40	< 40	< 40	< 40	< 40	< 40	< 0.01	< 0.01		
O=C1Cc2cnn(-c3ccc(C(F)(F)F)cc3)c2-c2ccccc2N1	< 40	< 40		< 40	< 40	< 40	28	< 40	< 40	< 40	< 40	< 40	< 40	< 40	11.2	12.6		
O=C1Cc2cnn(-c3ccccc3Cl)c2-c2ccccc2N1	< 40	< 40	71	< 40	< 40	< 40	53	< 40	< 40	< 40	< 40	< 40	< 40	< 40				
O=C1Cc2cnn(-c3ccc(F)cc3F)c2-c2ccccc2N1	< 40	< 40	98	< 40	< 40	< 40	41	< 40	< 40	< 40	< 40	< 40	< 40	< 40				
